# Laboratory results as given in paper PMC4055946 (Nuclear medicine and biology, 2014).
# Tests used:
# cathepsin K = biological target: T1, cathepsin K (Rattus norvegicus, UniProt O35186); assay: MicroPET imaging of bone uptake and blocking in rat; conditions: for radioactivity in actively growing bone regions relative to non-target regions such as muscle: normal rat, microPET, 0-60 min, i.v.
# T1 sequence (O35186 115-329): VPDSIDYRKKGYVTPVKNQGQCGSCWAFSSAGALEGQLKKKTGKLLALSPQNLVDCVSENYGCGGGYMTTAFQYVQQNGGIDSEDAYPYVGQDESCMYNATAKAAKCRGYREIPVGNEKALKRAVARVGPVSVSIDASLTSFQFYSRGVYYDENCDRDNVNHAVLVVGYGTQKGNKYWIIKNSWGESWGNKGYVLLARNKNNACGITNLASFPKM
# [1] = Rat whole body biodistribution of radioactivity after intravenous injection; type: in vivo; conditions: female CD rats, i.v., N = 3; for Tissue biodistribution, Bone, avg: femur in its entirety
# Outline: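 Female CD rats (N = 6) under light isoflurane got carbon-11 labeled test compound (1.85-4.44 MBq in 5% ethanol/saline) by tail vein. At 5 and 40 min, groups of 3 were anesthetized and killed by decapitation, and tissues were removed. Samples were weighed and counted for carbon-11, and uptake was expressed as % injected dose/g.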
smiles,measurement,setting,value
"CC(C)(C)CNc1nc(C#N)ncc1C(=O)NCCc1ccc(O[11CH3])cc1 [[^11C]2, 2-cyano-N-(4-[^11C]methoxyphenethyl)-4-(neopentylamino)pyrimidine-5-carboxamide]",radioactivity in actively growing bone regions relative to non-target regions such as muscle,cathepsin K,2 to 3 times
same,bone uptake of radioactivity after blocking dose of unlabeled ligand,"cathepsin K; rat microPET, 2 mg/kg unlabeled 2 ten minutes prior to the radioligand",reduction of bone uptake of radioactivity to essentially levels equivalent to background in non-target tissues
"[11CH3]Oc1ccc(CCNC(=O)c2cnc(C#N)nc2NC2CCCCC2)cc1 [[^11C]1, 2-cyano-4-(cyclohexylamino)-N-(4-[^11C]methoxyphenethyl)-pyrimidine-5-carboxamide]",radioactivity in actively growing bone regions relative to non-target regions such as muscle,cathepsin K,2 to 3 times
same,"Tissue biodistribution, Adrenal, avg",[1]; 5 min,3.57 % injected dose/g
same,"Tissue biodistribution, Blood, avg",[1]; 5 min,0.24 % injected dose/g
same,"Tissue biodistribution, Brain, avg",[1]; 5 min,0.43 % injected dose/g
same,"Tissue biodistribution, Heart, avg",[1]; 5 min,1.23 % injected dose/g
same,"Tissue biodistribution, Kidney, avg",[1]; 5 min,2.03 % injected dose/g
same,"Tissue biodistribution, Liver, avg",[1]; 5 min,3.02 % injected dose/g
same,"Tissue biodistribution, Lung, avg",[1]; 5 min,0.68 % injected dose/g
same,"Tissue biodistribution, Muscle, avg",[1]; 5 min,0.11 % injected dose/g
same,"Tissue biodistribution, Pancreas, avg",[1]; 5 min,1.68 % injected dose/g
same,"Tissue biodistribution, Spleen, avg",[1]; 5 min,1.03 % injected dose/g
same,"Tissue biodistribution, Bone, avg",[1]; 5 min,0.26 % injected dose/g
same,"Tissue biodistribution, Adrenal, avg",[1]; 40 min,0.51 % injected dose/g
same,"Tissue biodistribution, Blood, avg",[1]; 40 min,0.11 % injected dose/g
same,"Tissue biodistribution, Brain, avg",[1]; 40 min,0.11 % injected dose/g
same,"Tissue biodistribution, Heart, avg",[1]; 40 min,0.19 % injected dose/g
same,"Tissue biodistribution, Kidney, avg",[1]; 40 min,0.41 % injected dose/g
same,"Tissue biodistribution, Liver, avg",[1]; 40 min,0.68 % injected dose/g
same,"Tissue biodistribution, Lung, avg",[1]; 40 min,0.16 % injected dose/g
same,"Tissue biodistribution, Muscle, avg",[1]; 40 min,0.11 % injected dose/g
same,"Tissue biodistribution, Pancreas, avg",[1]; 40 min,0.56 % injected dose/g
same,"Tissue biodistribution, Spleen, avg",[1]; 40 min,0.22 % injected dose/g
same,"Tissue biodistribution, Bone, avg",[1]; 40 min,0.14 % injected dose/g
